Screens deposited in PubChem BioAssay by Sanford-Burnham Center for Chemical Genomics.
mIAP inh: blocks mouse intestinal alkaline phosphatase | purified mouse IAP, CDP-Star luminescence, 30 min | inhibition, % at 10 µM | actives 0.2% (n = 330,000);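 active = inhibition of at least 40% at 10 µM in the primary screen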;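 note: plate controls were DMSO with enzyme for no effect and no enzyme wells for full effect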
bIAP activator: increases bovine intestinal alkaline phosphatase activity; AID 1016; actives 0.17% (n = 200,000); activation factor at 20 µM; purified bovine IAP, CDP-star luminescence, 30 min; hits give high values; fold of DMSO-control signal, blank-subtracted;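 active = activation factor of 2 or more at 20 µM, a signal rise over negative controls twice the positive control's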
hIAP act: human IAP activation. P09923. purified human IAP, CDP-Star luminescence, 30 min; hits give high values; 1 = vehicle-only enzyme, 0 = enzyme-free background. AID 2524. actives 0.16% (n = 330,000). activation factor at 10 µM;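 active = activation factor of the enzyme at least 2-fold when tested at 20 µM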
Target sequence (P09923 whole entry, looked up): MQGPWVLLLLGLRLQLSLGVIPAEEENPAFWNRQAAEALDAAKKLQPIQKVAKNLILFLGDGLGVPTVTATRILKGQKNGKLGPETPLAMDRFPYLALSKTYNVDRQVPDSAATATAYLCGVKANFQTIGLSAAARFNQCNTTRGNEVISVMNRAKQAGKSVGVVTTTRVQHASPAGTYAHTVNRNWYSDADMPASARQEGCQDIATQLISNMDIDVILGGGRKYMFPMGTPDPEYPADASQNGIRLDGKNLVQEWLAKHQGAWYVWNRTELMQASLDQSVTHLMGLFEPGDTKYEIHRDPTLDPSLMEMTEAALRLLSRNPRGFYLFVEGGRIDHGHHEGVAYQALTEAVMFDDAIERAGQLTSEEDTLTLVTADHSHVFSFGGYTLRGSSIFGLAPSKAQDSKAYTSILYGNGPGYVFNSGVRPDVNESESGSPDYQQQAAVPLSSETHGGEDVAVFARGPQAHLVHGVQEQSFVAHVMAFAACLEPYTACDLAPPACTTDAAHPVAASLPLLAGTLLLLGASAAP
mIAP act: increases mouse intestinal alkaline phosphatase activity; muIAP, CDP-Star luminescence, 30 min; hits give high values; 1 = vehicle-only enzyme signal, 0 = enzyme-free wells; activation factor at 10 µM; actives 0.24% (n = 330,000); AID 2805;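 active = activation factor of at least 2 at 20 µM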
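Assay system: mouse IAP enzyme; reagent: chemiluminescent substrate CDP-Star; dosing: test compounds delivered from DMSO solution; schedule: 30 min at room temperature; measured by: luminescence from enzymatic CDP-Star hydrolysis; controls: DMSO-only wells and no-enzyme negative control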
hIAP inh: blocks human intestinal alkaline phosphatase | P09923 | purified IAP, CDP-Star luminescence, 30 min | inhibition, % at 10 µM | actives 0.12% (n = 330,000) | AID 2544;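 active = inhibition reaching a set limit with compound at 10 µM in the primary screen, cut at about 35% in these data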;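 note: plate controls were DMSO wells with enzyme for no effect and no-enzyme buffer wells for full effect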
bIAP inhibitor: blocks bovine intestinal alkaline phosphatase activity; 190,000 tested, under 10 active; AID 1019; inhibition, % at 20 µM; purified bovine IAP, CDP-star luminescence, 30 min;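 active = over 50% inhibition of intestinal alkaline phosphatase at 20 µM in the single-dose screen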
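Assay system: bovine IAP enzyme; medium: DEA buffer 100 mM, pH 9.8, with MgCl2 1.0 mM, ZnCl2 0.02 mM; doses: 20 µM single dose; incubation: enzyme reaction for 30 min at room temperature; detection: CDP-star luminescence signal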
mIAP inh confirm: mouse IAP inhibition confirmation; actives 4.7% (n = 11,000); purified mouse IAP, CDP-Star luminescence, 30 min; shares compounds with mIAP inh; inhibition, % at 10 µM;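 active = inhibition of at least 40% at 10 µM in either of the two replicates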;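 note: plate controls were DMSO wells with enzyme for no effect and buffer wells lacking enzyme for full effect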
An asterisk follows results filed as active. Sampled rows, rich in hits. Any-hit rate of the full collection: about 0.72%.

What do the screens show for `O=C(O)C1Nc2c(O)cccc2C2C=CCC12` (centres undefined)?
mIAP inh: 74*; bIAP activator: 0.8; hIAP act: 1.7; mIAP act: 0.26; hIAP inh: -69; bIAP inhibitor: 24; mIAP inh confirm: 86*

How did COc1ccc(C(=O)OCC(=O)NC2CCCCCC2)cc1OC do in these assays?
mIAP inh: 58*; hIAP act: 1.3; mIAP act: 0.42; hIAP inh: -27; mIAP inh confirm: 71*

How did CC(=O)NC(NC(=S)Nc1ccc(C)cc1C)C(Cl)(Cl)Cl (centres undefined) do in these assays?
mIAP inh: -14; hIAP act: 0.99; mIAP act: 1.1; hIAP inh: 1

How did O=C(Nc1ccc(Cl)cc1)Nc1ccc(Cl)c(Cl)c1 do in these assays?
mIAP inh: -227; hIAP act: 1.2; mIAP act: 3.3*; hIAP inh: -17; mIAP inh confirm: -127

What do the screens show for `COC(=O)C1Cc2ccccc2CN1S(=O)(=O)c1ccc(F)cc1` (centres undefined)?
mIAP inh: -4; hIAP act: 0.76; mIAP act: 1; hIAP inh: 24

Results for Cc1ccc(NC(=O)CSc2nnc(-c3ccco3)c(-c3ccco3)n2)cc1 ?
mIAP inh: 64*; bIAP activator: 1; hIAP act: 0.91; mIAP act: 0.36; hIAP inh: 10; bIAP inhibitor: 2; mIAP inh confirm: 60*

How did COc1ccc(/C=N/NC(=O)C(=O)Nc2ccccn2)cc1OC do in these assays?
mIAP inh: 2; bIAP activator: 1.3; hIAP act: 1.2; mIAP act: 0.98; hIAP inh: -20; bIAP inhibitor: -29

How did Cc1ccc(S(=O)(=O)N2CCN(CC(=O)Nc3ccc4c(c3)CCC4)CC2)cc1C do in these assays?
mIAP inh: -19; bIAP activator: 1; hIAP act: 1.1; mIAP act: 1.2; hIAP inh: -9; bIAP inhibitor: -2

Results for COC(=O)c1ccc(NC(C)=O)cc1O ?
bIAP activator: 1; bIAP inhibitor: -2

Results for O=C(Cc1cccc2ccccc12)N/N=C/c1ccc(F)cc1 ?
mIAP inh: -3; bIAP activator: 1; hIAP act: 0.96; mIAP act: 1; hIAP inh: 4; bIAP inhibitor: 4

How did Cc1ccc(C)c(NS(=O)(=O)c2ccc3[nH]c(=O)oc3c2)c1 do in these assays?
mIAP inh: 84*; bIAP activator: 1.1; hIAP act: 1.1; mIAP act: 0.16; hIAP inh: -7; bIAP inhibitor: -6; mIAP inh confirm: 89*

What do the screens show for `Cc1cc(-c2n[nH]c(=S)n2/N=C/C=C/c2ccco2)n[nH]1`?
mIAP inh: 49*; hIAP act: 1.1; mIAP act: 0.51; hIAP inh: -9; mIAP inh confirm: 54*

How did CCOc1ccc(-c2cc(C(=O)N/N=C(\C)c3cccnc3)c3ccccc3n2)c(OCC)c1 do in these assays?
mIAP inh: 8; hIAP act: 1.1; mIAP act: 0.92; hIAP inh: -9

What do the screens show for `O=C(NCCS(=O)(=O)NC1CCCCC1)c1ccc2c(c1)OCO2`?
mIAP inh: -2; hIAP act: 0.95; mIAP act: 1; hIAP inh: 5

How did CCc1ccc(NC(=O)NC2CCCCCCC2)cc1 do in these assays?
mIAP inh: -172; hIAP act: 1.6; mIAP act: 2.7*; hIAP inh: -56; mIAP inh confirm: -213

What do the screens show for `Nc1c(C(=O)N/N=C/c2cccnc2)oc2nc(-c3ccco3)cc(-c3ccco3)c12`?
mIAP inh: 49*; hIAP act: 0.89; mIAP act: 0.51; hIAP inh: 11; mIAP inh confirm: 41*
